# From PubChem BioAssay
# CHO parental Ca: counter-screen for OX1R antagonists: effect in parental CHO cells; parental CHO-K1, ATP-induced calcium, Fluo-8 fluorescence; inhibition, % at 5.6 µM; actives 0.63% (n = 330,000); AID 463079;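 active = inhibition above that plate's mean sample inhibition plus 3 SD, cut at about 26% in these data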
#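 Assay system: untransfected parental CHO cell line. Also added: ATP agonist challenge. Dosing: one dose, 5.6 µM nominal. Measured by: Fluo-8 fluorescence. Read-out: % inhibition. Benchmarks: ATP wells versus no-ATP DMSO wells. Repeats: no replicates.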
# OX1R antag-1: antagonists of human orexin 1 receptor (OX1R); O43613; inhibition, % at 6.6 µM; actives 1.8% (n = 330,000); OX1R-expressing cells, FRET antagonist read-out; AID 485270; in the data active = inhibition mostly above about 38%, no sharp cut-off; inactive = mostly below about 40%
# Target sequence (O43613 whole entry, looked up): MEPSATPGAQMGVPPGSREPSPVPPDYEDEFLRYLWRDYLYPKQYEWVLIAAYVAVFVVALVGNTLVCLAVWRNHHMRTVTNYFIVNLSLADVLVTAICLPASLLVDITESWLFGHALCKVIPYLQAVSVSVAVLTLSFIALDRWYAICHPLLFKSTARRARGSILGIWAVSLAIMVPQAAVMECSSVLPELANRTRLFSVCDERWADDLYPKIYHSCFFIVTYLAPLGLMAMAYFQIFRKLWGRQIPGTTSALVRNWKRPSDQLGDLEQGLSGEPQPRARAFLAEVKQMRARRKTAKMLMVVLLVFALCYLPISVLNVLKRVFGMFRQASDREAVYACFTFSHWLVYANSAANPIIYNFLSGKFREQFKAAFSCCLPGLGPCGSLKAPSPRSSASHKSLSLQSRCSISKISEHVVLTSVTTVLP
# TAAR1 ag: agonists of human TAAR1; Q96RJ0; CHO RD-HGA16 TAAR1, Fluo-8 calcium fluorescence; vehicle wells 0%, saturating PEA agonist 100%; activation, % at 3 µM; actives 0.99% (n = 360,000); AID 624467;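 active = activation above the mean activation of all test compounds in the run plus 3 SD, cut at about 38% in these data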
#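 System: CHO RD-HGA16 cells carrying human TAAR1 plus Gα16; Incubation: 17-24 h seeding, 75 min 37 °C dye, 30 min RT; Measured by: Fluo-8 fluorescence, 5 s baseline then 140 s kinetic read; Control set: DMSO and PEA EC100; Replication: single well for each compound.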
# TAAR1 antag: antagonists of human TAAR1. Q96RJ0. inhibition, % at 3 µM. AID 624466. actives 1.5% (n = 360,000). CHO RD-HGA16 TAAR1, Fluo-8 calcium fluorescence, antagonist;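 active = inhibition above a per-plate cutoff, the mean inhibition of test compounds on that plate plus 3 SD, cut at about 49% in these data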
#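 Material: CHO RD-HGA16 cells bearing hTAAR1; compound dosing: one-point dosing, 3 µM nominal final; schedule: dye loading 75 min at 37 °C, then 30 min room temperature; measured by: calcium fluorescence with Fluo-8; control set: vehicle and agonist controls; replication: n of 1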
# OX1R antag-2: antagonists of human orexin 1 receptor; AID 434989; CHO/OX1R cells, Fluo-8 calcium fluorescence, orexin A; O43613; actives 0.43% (n = 330,000); inhibition, % at 5 µM;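 active = inhibition above its plate's threshold, mean inhibition of all tested compounds on the plate plus 3 SD, cut at about 37% in these data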
# GPR7 antag: antagonists of human GPR7 (neuropeptides B/W receptor 1). inhibition, % at 4.4 µM. GPR7-expressing cells, fluorescence antagonist assay. actives 1.1% (n = 290,000); in the data active = inhibition above about 16%, passing the limit was not always enough;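 also: cells stimulated with the agonist NPW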
# nonsel antag count: nonselective antagonism, TAAR1 counter-screen; shares compounds with TAAR1 antag; counterscreen cell line, calcium fluorescence, antagonist mode; inhibition, % at 3 µM; actives 77% (n = 2,400); AID 651780; in the data active = inhibition above about 22%;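 also: CHO-Ga16 host cells stimulated with ATP at an EC80 level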
# TAAR1 antag conf: confirmation of human TAAR1 antagonists. shares compounds with TAAR1 antag. TAAR1-expressing cells, fluorescence antagonist read-out. inhibition, % at 3 µM. actives 40% (n = 2,400); in the data active = inhibition above about 49%;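 also: CHO-Ga16 host cells challenged with agonist PEA near its EC80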
# Ga16 nonsel ag: counter-screen for TAAR1 antagonists: nonselective Ga16 agonists. shares compounds with TAAR1 antag. Ga16-expressing cells, calcium fluorescence, agonist counterscreen. activation, % at 3 µM. actives 18% (n = 2,400). AID 651953; in the data active = activation above about 12%
# TAAR1 ag counter: counter-screen for human TAAR1 antagonists: TAAR1 agonists; shares compounds with TAAR1 antag; hTAAR1 cell line, fluorescence activation, agonist mode; activation, % at 3 µM; actives 2% (n = 2,400); in the data active = activation above about 37%;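 also: CHO cells stably expressing TAAR1 with calcium dye readout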
# Numbers stand for hits; i = inactive; nt = not tested or not shown. This is a sample that favours compounds with a hit; in the whole collection about 4.5% have one here.
SMILES,CHO parental Ca,OX1R antag-1,TAAR1 ag,TAAR1 antag,OX1R antag-2,GPR7 antag,nonsel antag count,TAAR1 antag conf,Ga16 nonsel ag,TAAR1 ag counter
COc1ccc(-n2ncc3c2CC(C)(C)CC3NC(=O)Cc2nonc2C)cc1 (stereo not drawn),i,i,i,i,i,i,nt,nt,nt,nt
Cc1ccc2c(c1)/C(=N/OS(=O)(=O)c1ccccc1)CCS2,i,i,i,i,i,i,nt,nt,nt,nt
CCC(=O)N1CCN(c2ccc(-n3c(=O)ccc4cnc5ccc(-c6cnc7ccccc7c6)cc5c43)cc2C(F)(F)F)CC1,nt,nt,i,50.3,nt,nt,i,i,i,i
O=C(Nc1ccc2c(c1)CCCN2C(=O)c1cccs1)c1cccc(F)c1,i,i,i,69.5,i,i,28.6,i,i,i
CCO[C@@H]1OC(C(=O)NCc2nc3ccccc3[nH]2)=C[C@H](c2csc3ccccc23)[C@H]1CCCO,i,i,i,53.4,i,i,30.4,i,i,i
O=C(Nc1cccc(-c2nnc(-c3ccccc3)o2)c1)c1ccco1,i,i,i,50,i,nt,29,i,i,i
Cc1ccc(NC(=O)COc2cccc(C)c2C)cc1S(=O)(=O)N1CCCCCC1,i,i,i,i,i,nt,nt,nt,nt,nt
CCC(CO)Nc1ncc([N+](=O)[O-])cc1C#N (stereo not drawn),i,i,i,i,i,i,nt,nt,nt,nt
CC(C)C[C@H](NC(=O)c1nc[nH]c1C(=O)NC(c1ccccc1)c1ccccc1)C(=O)OC(C)(C)C,i,i,i,56.2,i,i,i,i,i,i
CCOC(=O)c1ccccc1OCc1cc(/C=N/NC(=O)c2ccncc2)ccc1OC,i,i,i,77,i,i,36,54,i,i
COc1ccc(C2C3=C(Nc4ncnn42)c2ccccc2CCC3)cc1 (stereo not drawn),i,i,i,i,i,i,nt,nt,nt,nt
OC(CNCc1ccccc1F)(c1ccc(F)cc1)c1ccc(F)cc1,i,i,i,i,i,i,nt,nt,nt,nt
O=c1n(Cc2ccc(Cl)cc2)c2sc3c(c2c2ncnn12)CCCC3,i,i,i,66.3,i,i,i,i,i,i
CC1(C)OC(=O)C2=C(C[C@@H](C3CCCCC3)O[C@H]2c2ccc(Cl)cc2)O1,nt,nt,i,50,nt,nt,i,i,i,i
O=c1c2ccccc2ncn1Cc1ccc2c(c1)OCO2,i,i,i,i,i,i,nt,nt,nt,nt
C=CCN1C(=O)CSc2ccc(C(=O)NCCC3=CCCCC3)cc21,i,i,i,54.7,i,i,37.8,49.7,14.2,i
Cc1ccc2nc(-c3ccccc3)cc(C(=O)N3CCN(c4ccccc4O)CC3)c2c1,i,i,i,66,i,nt,33,51,i,i
O=C(/C=C(\Nc1cccc(OC(F)F)c1)c1ccccc1)c1ccccc1,nt,nt,i,i,nt,nt,nt,nt,nt,nt
Cc1noc(C)c1-c1ccc(C(=O)Nc2cccc(NS(C)(=O)=O)c2)c2occc12,nt,nt,i,60,nt,nt,33,i,i,i
CCN(CC(=O)Nc1c(Cl)cccc1Cl)C(=O)C1CCN(c2ncnc3sc(C)c(C)c23)CC1,nt,nt,i,i,nt,nt,nt,nt,nt,nt
Cc1cc(C)nc(CCNC(=O)c2cc(COc3c(F)cccc3F)on2)n1,i,i,i,i,i,i,nt,nt,nt,nt
CCc1nc2c(OCc3ccc(C(=O)N(C)C)cc3)cccn2c1N(C)C(=O)c1ccc(C)cc1,nt,nt,i,i,nt,nt,nt,nt,nt,nt
O=C(NCC1CCCN1S(=O)(=O)c1cccs1)c1c(F)cccc1F (stereo not drawn),i,i,i,i,i,nt,nt,nt,nt,nt
COc1cccc(OCc2cc(C(=O)N(Cc3ccccc3)CC3CC3)no2)c1,i,i,i,54.5,i,i,28.1,i,i,i
CCN(CC(=O)Nc1ccc(NC(C)=O)cc1)C(=O)c1oc2c(ccc3ccccc32)c1C,i,i,i,64,i,nt,39,61,18,i
SMILES,CHO parental Ca,OX1R antag-1,TAAR1 ag,TAAR1 antag,OX1R antag-2,GPR7 antag,nonsel antag count,TAAR1 antag conf,Ga16 nonsel ag,TAAR1 ag counter
O=C(N/N=C/c1ccc(OC(=O)c2ccccc2Br)cc1)c1ccccn1,i,i,i,52,i,i,30,i,i,i
N=c1c(C(=O)NCC2CCCO2)cc2c(=O)n3ccccc3nc2n1Cc1ccccc1Cl (stereo not drawn),i,i,i,i,i,i,nt,nt,nt,nt
CCCC(=O)Nc1c2c(nn1-c1ccc(F)cc1)CS(=O)(=O)C2,i,i,i,i,i,i,nt,nt,nt,nt
CC(C)CN(CC(C)C)S(=O)(=O)N1CCC(C(=O)NCCc2ccc(Cl)cc2)CC1,i,i,i,49.4,i,i,32.3,53.2,i,i
COc1ccc2c(c1)CC=C1C2CCC2(C)C(=O)C(=NO)CC12 (stereo not drawn),nt,nt,i,i,nt,nt,nt,nt,nt,nt
Cc1cccc(OCC(=O)Nc2cccc(-c3nnc(-c4ccccc4)o3)c2)c1C,i,i,i,69,i,i,32,60,i,i
COc1ccc(-c2cc(C(=O)N(C)CC(=O)Nc3ccccc3Br)c3ccccc3n2)cc1OC,i,i,i,65,i,nt,29,51,i,i
COc1ccc(NC(=O)Cc2csc(NC(=O)Nc3ccccc3OC)n2)c(OC)c1,i,i,i,69,i,nt,i,i,i,i
Cc1ccc(S(=O)(=O)Cc2c(C)noc2C)cc1,i,i,i,i,i,i,nt,nt,nt,nt
COCCN(C(=O)Cc1cccs1)C(C(=O)NCc1ccc(OC)cc1)c1ccc(C)cc1 (stereo not drawn),i,i,i,i,i,i,nt,nt,nt,nt
O=C(COC(=O)c1cc([N+](=O)[O-])ccc1N1CCOCC1)c1ccccc1Cl,i,i,i,i,i,i,nt,nt,nt,nt
O=C(c1cccc(C(=O)N2CCN(c3ccccc3F)CC2)c1)N1CCN(c2ccccc2F)CC1,i,i,i,67.8,i,i,26.5,i,i,i
CCN(CC(=O)Nc1c(F)cccc1F)C(=O)C1CCN(c2ncnc3sc(C)c(C)c23)CC1,i,i,i,58,i,nt,23,i,i,i
CCN(CC(=O)Nc1ccccc1OC)CC(=O)Nc1c(Cl)ccc(C)c1Cl,i,i,i,58,i,i,22,i,i,i
Cc1csc(CNc2ncnc3ccc(-c4cccc(Cl)c4)cc23)c1,i,i,i,i,i,nt,nt,nt,nt,nt
